What was measured:
[1] = target: T1, Adenosine receptor A1 (Rattus norvegicus) (UniProt P25099); assay: Displacement of specific [3H](R)-PIA binding at Adenosine A1 receptor from rat brain membranes; type: cell membranes; design: concentration or dose not given beside the values; settings: Membrane; concentration not given here
T1 sequence (whole entry): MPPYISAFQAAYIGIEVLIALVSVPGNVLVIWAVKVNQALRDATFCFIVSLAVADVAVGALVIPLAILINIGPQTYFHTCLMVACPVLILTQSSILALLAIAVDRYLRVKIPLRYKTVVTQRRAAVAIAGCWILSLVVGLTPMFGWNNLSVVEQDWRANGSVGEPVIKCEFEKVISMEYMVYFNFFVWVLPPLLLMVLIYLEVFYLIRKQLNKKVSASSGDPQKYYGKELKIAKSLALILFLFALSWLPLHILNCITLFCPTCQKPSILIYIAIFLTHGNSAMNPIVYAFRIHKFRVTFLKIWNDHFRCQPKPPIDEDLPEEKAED

[2] = target: Adenosine receptor A2a (Rattus norvegicus) (UniProt P30543); assay: Displacement of specific [3H]-CGS- 21680 binding at adenosine A2A receptor in rat striatal membranes.; type: cell membranes; design: concentration or dose not given beside the values; settings: Membrane; concentration not given here
Chain of Adenosine receptor A2a (Rattus norvegicus) (P30543 whole entry): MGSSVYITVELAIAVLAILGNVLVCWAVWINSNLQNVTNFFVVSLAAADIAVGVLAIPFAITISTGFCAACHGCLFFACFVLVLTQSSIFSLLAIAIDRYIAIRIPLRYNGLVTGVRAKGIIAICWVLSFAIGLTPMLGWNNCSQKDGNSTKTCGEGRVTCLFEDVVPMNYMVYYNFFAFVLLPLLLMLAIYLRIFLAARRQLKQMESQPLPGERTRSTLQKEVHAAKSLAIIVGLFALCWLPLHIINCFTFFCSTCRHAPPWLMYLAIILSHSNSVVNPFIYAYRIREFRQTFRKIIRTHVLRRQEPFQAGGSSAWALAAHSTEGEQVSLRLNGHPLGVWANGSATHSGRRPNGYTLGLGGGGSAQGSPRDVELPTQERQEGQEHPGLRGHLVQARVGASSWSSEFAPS

[3] = target: Adenosine receptor A2a (Rattus norvegicus) (UniProt P30543); assay: Displacement of specific [3H]-CGS- 21680 binding at Adenosine A2A receptor in rat striatal membranes at the concentration of 10e-4 M; type: cell membranes; settings: Membrane
How it was run: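 [3H]CGS 21680 binding to rat striatal membranes, with adenosine deaminase (3 units/mL) during preparation, 30 min 30 °C preincubation and incubation. Reported as % of specific binding displaced at 10^-4 M.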

[4] = target: T1, Adenosine receptor A1 (Rattus norvegicus); assay: Displacement of specific [3H](R)-PIA binding at Adenosine A1 receptor from rat brain membranes at the concentration of 10e-4 M; type: cell membranes; settings: Membrane
How it was run: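 [3H](R)-PIA binding to rat cerebral cortex membranes with adenosine deaminase (3 units/mL) present in preparation, 30 min 30 °C preincubation and incubation. Result given as % of specific binding displaced at 10^-4 M.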

Adenosine receptor A1 = target: T2, Adenosine receptor A1 (Rattus norvegicus, UniProt P25099); assay: Displacement of specific [3H](R)-PIA binding at adenosine A1 receptor from rat brain membranes.; type: cell membranes, Membrane
T2 sequence (P25099 whole entry): T1 sequence (whole entry)

Adenosine receptor A3 = target: T3, Adenosine receptor A3 (Homo sapiens, UniProt P0DMS8); assay: Displacement of specific [125I]AB-MECA binding at human adenosine A3 receptor.
T3 sequence (P0DMS8 whole entry): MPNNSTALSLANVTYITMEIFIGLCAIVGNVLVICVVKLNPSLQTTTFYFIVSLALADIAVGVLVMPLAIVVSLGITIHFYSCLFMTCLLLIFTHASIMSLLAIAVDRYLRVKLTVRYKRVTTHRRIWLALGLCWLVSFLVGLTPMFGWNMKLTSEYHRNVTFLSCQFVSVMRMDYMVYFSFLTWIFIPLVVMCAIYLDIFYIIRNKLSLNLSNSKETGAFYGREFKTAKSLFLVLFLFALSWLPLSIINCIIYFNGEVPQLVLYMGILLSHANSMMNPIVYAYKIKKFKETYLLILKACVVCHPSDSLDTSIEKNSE

Adenosine receptor A2a = Adenosine receptor A2a (Rattus norvegicus, UniProt P30543); assay: Displacement of specific [3H]-CGS- 21680 binding at Adenosine A2A receptor in rat striatal membranes.; type: cell membranes, Membrane
Chain of Adenosine receptor A2a (P30543 whole entry): as the sequence (P30543 whole entry) above

Homo sapiens = species on record: Homo sapiens; assay: Selectivity ratio measured as the Ki value of rat A1 receptor to that of hA3 receptor.
[5] = target: T4, Adenosine receptor A3 (Homo sapiens) (UniProt P0DMS8); assay: Displacement of [125I]AB-MECA binding at human Adenosine A3 receptor at 10e-7 M
T4 sequence (whole entry): T3 sequence (P0DMS8 whole entry)
How it was run: (§1)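 Nonspecific binding defined with 100 µM (R)-PIA. Compounds dissolved in DMSO, ≤2% in assay. Stopped by rapid filtration over GF/B filters with three buffer rinses; result given as % specific binding displaced at the stated concentration.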

[6] = target: T4, Adenosine receptor A3 (Homo sapiens); assay: Displacement of [125I]AB-MECA binding at human Adenosine A3 receptor at 10e-5 M; how it was run: as §1

Compound CCO/C(O)=C1\C(C)=NC(c2ccccc2)=C(C(=O)OCc2ccc(C(F)(F)F)cc2)C1C#Cc1ccccc1 (centres undefined) has an inhibition [1] of 32% and an inhibition [2] of 15%.
For CCNC(=O)C1=C(c2ccccc2)N=C(C)/C(=C(/O)OCC)C1C#Cc1ccccc1 (centres undefined), the inhibition [2] was 47%.
Work on CCOC(=O)C1=C(c2ccccc2)N=C(C)/C(=C(/O)OCC)C1c1cccs1 (centres undefined) yielded an inhibition [2] of 36%.
Work on CCO/C(O)=C1\C(C)=NC(c2ccccc2)=C(C(=O)OCc2ccc([N+](=O)[O-])cc2)C1C#Cc1ccccc1 (centres undefined) yielded an inhibition [1] of 29% and a Displacement [3] of less than 10%.
Compound CCOC(=O)C1=C(c2ccccc2)N=C(C)/C(=C(/O)OCC)C1c1cc2ccccc2o1 (centres undefined) has a Displacement [3] of less than 10%.
CCO/C(O)=C1\C(C)=NC(c2ccccc2)=C(C(=O)OCc2cc([N+](=O)[O-])cc([N+](=O)[O-])c2)C1C#Cc1ccccc1 (centres undefined) was tested, and the inhibition [1] was 20% and the inhibition [2] was 40%.
CCOC(=O)C1=C(c2ccccc2)N=C(C)/C(=C(/O)OCC)C1C#Cc1ccc([N+](=O)[O-])cc1 (centres undefined) showed an inhibition [2] of 24%.
In the case of CCO/C(O)=C1\C(C)=NC(c2ccccc2)=C(C(=O)OCc2cccc(C)c2)C1C#Cc1ccccc1 (centres undefined), the Displacement [4] is reported as less than 10% and the inhibition [2] is reported as 16%.
CCO/C(O)=C1\C(C)=NC(c2ccccc2)=C(C(=O)OCc2cccc(I)c2)C1C#Cc1ccccc1 (centres undefined) showed an inhibition [1] of 14% and an inhibition [2] of 19%.
CCO/C(O)=C1\C(C)=NC(c2ccccc2)=C(C(=O)OCc2ccc(C(=O)OCC(Cl)(Cl)Cl)cc2)C1C#Cc1ccccc1 (centres undefined) was tested, and the inhibition [1] was 33% and the inhibition [2] was 11%.
Compound CCOCN1C(C)=C(C(=O)OCC)C(C#Cc2ccccc2)C(C(=O)O)=C1c1ccccc1 (centres undefined) has a Ki (Adenosine receptor A1) of 19.1 µM, an inhibition [2] of 36% and a Ki (Adenosine receptor A3) greater than 100 µM.
CCOC(=O)C1=C(C(F)(F)F)N=C(C)/C(=C(/O)OCC)C1C#Cc1ccccc1 (centres undefined) showed an inhibition [2] of 25%.
For CCO/C(O)=C1\C(C)=NC(c2ccccc2)=C(C(=O)OCc2ccccc2C)C1C#Cc1ccccc1 (centres undefined), the inhibition [1] was 16% and the inhibition [2] was 13%.
With CCOC(=O)C1=C(c2ccccc2)N=C(C)/C(=C(/O)OCC)C1c1ccncc1 (centres undefined) the Ki (Adenosine receptor A2a) was 44.7 µM.
Cc1ccc(-c2oc3ccc(Cl)cc3c(=O)c2Cl)c(OC(C)C)c1 gave a Ki (Adenosine receptor A1) of 100 µM and a Ki (Adenosine receptor A2a) greater than 100 µM.
In the case of CCCO/C(O)=C1\C(C)=NC(c2ccccc2)=C(C(=O)OCc2ccccc2)C1C#Cc1ccccc1 (centres undefined), the inhibition [1] is reported as 21% and the inhibition [2] is reported as 16%.
CCOC(=O)C1=C(c2ccccc2)N=C(C)/C(=C(/O)OCC)C1c1ccco1 (centres undefined) gave an inhibition [2] of 45%.
For CCO/C(O)=C1\C(C)=NC(c2ccccc2)=C(C(=O)OCC(OC)c2ccccc2)C1C#Cc1ccccc1 (centres undefined), the inhibition [2] was 33%.
Compound CCOC(=O)C1=C(C)NC(C)=C(C(=O)OC)C1C#Cc1ccccc1 (centres undefined) has a Selectivity ratio (Homo sapiens) of 5.7.
CCOC(=O)C1=C(c2ccccc2)NC(C)=C(C(C)=O)C1C#Cc1ccccc1 (centres undefined) showed an inhibition [2] of 17%.
In the case of CCO/C(O)=C1\C(CC)=NC(c2ccccc2)=C(C(=O)OCc2ccccc2)C1C#Cc1ccccc1 (centres undefined), the inhibition [1] is reported as 25% and the Displacement [3] is reported as less than 10%.
CCO/C(O)=C1\C(C)=NC(c2ccccc2)=C(C(=O)OCCCc2ccccc2)C1C#Cc1ccccc1 (centres undefined) showed a Displacement [4] of less than 10% and a Displacement [3] of less than 10%.
CCOC(=O)C1=C(c2ccccc2)N=C(C)/C(=C(/O)OCC)C1c1ccccn1 (centres undefined) was tested, and the inhibition [2] was 25%.
Work on CCO/C(O)=C1\C(C)=NC(c2ccccc2)=C(C(=O)OCc2ccc(C)cc2)C1C#Cc1ccccc1 (centres undefined) yielded a Displacement [4] of less than 10% and an inhibition [2] of 17%.
In the case of CCO/C(O)=C1\C(C)=NC(c2ccccc2)=C(C(=O)OCC[Si](C)(C)C)C1C#Cc1ccccc1 (centres undefined), the inhibition [2] is reported as 18%.
For CCNC(=O)C1=C(c2ccccc2)N(COCC)C(C)=C(C(=O)OCC)C1C#Cc1ccccc1 (centres undefined), the inhibition [2] was 35%.
CCO/C(O)=C1\C(C)=NC(c2ccccc2)=C(C(=O)OCc2ccccc2)C1C#Cc1ccccc1 (centres undefined) was tested, and the Displacement [3] was less than 10%.
CCOC(=O)C1=C(C)N(COC)C(c2ccccc2)=C(C(=O)OCC[Si](C)(C)C)C1C#Cc1ccccc1 (centres undefined) was tested, and the Displacement [4] was less than 10% and the inhibition [2] was 27%.
CCOC(=O)C1=C(c2ccccc2)N=C(C)/C(=C(/O)OCc2ccccc2)C1C#Cc1ccccc1 (centres undefined) showed an inhibition [1] of 24% and a Displacement [3] of less than 10%.
CCO/C(O)=C1\C(C)=NC(c2ccccc2)=C(C(=O)OC(C)(C)C)C1C#Cc1ccccc1 (centres undefined) showed an inhibition [2] of 27%.
In the case of CCO/C(O)=C1\C(C)=NC(c2ccccc2)=C(C(=O)OCCc2ccccc2)C1C#Cc1ccccc1 (centres undefined), the Displacement [4] is reported as less than 10% and the Displacement [3] is reported as less than 10%.
For CCOC(=O)C1=C(c2ccccc2)N=C2CCCC(O)=C2C1C#Cc1ccccc1 (centres undefined), the inhibition [2] was 22%.
For CCNC(=O)C1=C(C)NC(c2ccccc2)=C(C(=O)OCC)C1C#Cc1ccccc1 (centres undefined), the inhibition [2] was 19%.
With CCO/C(O)=C1\C(C)=NC(c2ccccc2)=C(C(=O)OCc2cccc([N+](=O)[O-])c2)C1C#Cc1ccccc1 (centres undefined) the inhibition [1] was 28.2% and the Displacement [3] was less than 10%.
With CCO/C(O)=C1\C(C)=NC(c2ccccc2)=C(C(=O)OCc2cc(C(F)(F)F)cc(C(F)(F)F)c2)C1C#Cc1ccccc1 (centres undefined) the Displacement [4] was less than 10% and the inhibition [2] was 29%.
With CCO/C(O)=C1\C(C)=NC(c2ccccc2)=C(C(=O)OCc2ccc(C(=O)NCCN)cc2)C1C#Cc1ccccc1 (centres undefined) the inhibition [1] was 68%, the Displacement [5] was less than 10% and the inhibition [2] was 39%.
In the case of CCOC(=O)C1=C(c2ccccc2)N=C(C)/C(=C(/O)OC(C)(C)C)C1C#Cc1ccccc1 (centres undefined), the inhibition [2] is reported as 20%.
With CCOC(=O)C1=C(c2ccccc2)N=C(C)/C(=C(/O)SCC)C1C#Cc1ccccc1 (centres undefined) the Ki (Adenosine receptor A2a) was 5.15 µM.
In the case of CCO/C(O)=C1\C(C)=NC(c2ccccc2)=C(C(=O)SCC)C1C#Cc1ccccc1 (centres undefined), the inhibition [2] is reported as 17%.
Work on CCOC(=O)C1=C(c2ccccc2)N=C(C)/C(=C(/O)OCC)C1c1ccccc1 (centres undefined) yielded a Displacement [3] of less than 10%.
For CCOC(=O)C1=C(c2ccccc2)N=C(C)/C(=C(/O)OCC)C1C#Cc1ccccc1 (centres undefined), the inhibition [2] was 26%.
In the case of COC(=O)C1=C2C=CN(C)C=C2c2nc(-c3ccccc3)nn2C1, the Ki (Adenosine receptor A3) is reported as 0.013 µM.
For CCOC(=O)C1=C(c2ccccc2)N=C(C)/C(=C(/O)OCC)C1C#Cc1cccc(C)c1 (centres undefined), the inhibition [1] was 41% and the Displacement [3] was less than 10%.
C=CCO/C(O)=C1\C(C)=NC(c2ccccc2)=C(C(=O)OCC)C1/C=C/c1ccc([N+](=O)[O-])cc1 (centres undefined) showed a Displacement [4] of less than 10% and an inhibition [2] of 15%.
Work on CCO/C(O)=C1\C(C)=NC(c2ccccc2)=C(C(=O)O)C1C#Cc1ccccc1 (centres undefined) yielded an inhibition [2] of 16% and a Displacement [6] of less than 10%.
Compound CCOC(=O)C1=C(C)N=C(C)/C(=C(/O)OCC)C1c1cccs1 (centres undefined) has an inhibition [2] of 25%.
Compound CCOC(=O)C1=C(c2ccccc2)N=C(C)/C(=C(/O)OCC)C1/C=C/c1ccc(N)cc1 (centres undefined) has an inhibition [2] of 26%.
CCOC(=O)C1=C(c2ccccc2)N=C(C)/C(=C(/O)OCC)C1c1cccnc1 (centres undefined) gave an inhibition [2] of 40%.
Work on CCOCN1C(C)=C(C(=O)OCC)C(C#Cc2ccccc2)C(C(=O)OCC[Si](C)(C)C)=C1c1ccccc1 (centres undefined) yielded an inhibition [1] of 13% and an inhibition [2] of 19%.
